From ChEMBL document CHEMBL4689842, “EUbOPEN Chemogenomics Library wave 1” (2021)

Test system: HEK-293T
Assay: Multiplex assay against HEK293T;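 as to Population Tubulin-Different-Phenotype (%): share of the cells with healthy nuclei that show this phenotype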
Assay type: toxicity, cell-based
Conditions: human
Method in brief: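 Imaging took place on a CQ1 microscope at 37°C and 5% CO2 once compound had been added to live cells stained at seeding with Hoechst33342, BioTracker Green Microtubule Cytoskeleton Dye, MitoTracker Red and Annexin V Alexa Fluor 680. CellPathfinder machine-learning gating classed cells as Hoechst high-intensity objects or normal cells, classed normal cells as having healthy, pyknosed or fragmented nuclei, and classed pyknosed cells as mitotic or apoptotic. Tubulin, mitochondrial-mass and membrane-permeability phenotypes are per cents of the healthy-nucleus cells.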

[1] = 12 h, 1 µM, compound concentration 1 uM, replicate 1
[2] = 12 h, 1 µM, compound concentration 1 uM, replicate 2
[3] = 12 h, 10 µM, compound concentration 10 uM, replicate 1
[4] = 12 h, 10 µM, compound concentration 10 uM, replicate 2
[5] = 24 h, 1 µM, compound concentration 1 uM, replicate 1
[6] = 24 h, 1 µM, compound concentration 1 uM, replicate 2
[7] = 24 h, 10 µM, compound concentration 10 uM, replicate 1
[8] = 24 h, 10 µM, compound concentration 10 uM, replicate 2
[9] = 48 h, 1 µM, compound concentration 1 uM, replicate 1
[10] = 48 h, 1 µM, compound concentration 1 uM, replicate 2
[11] = 48 h, 10 µM, compound concentration 10 uM, replicate 1
[12] = 48 h, 10 µM, compound concentration 10 uM, replicate 2

## Cc1c(P(=S)(c2ccccc2)c2ccccc2)n2ccccc2[n+]1C/C=C/c1ccccc1.[Br-]
[1]
  Population Apoptotic (%): 65%
  Population Fragmented Nuclei (%): 12%
  Population Healthy Nuclei (%): 24%
  Population Hoechst High Intensity Objects (%): 17%
  Population Membrane Permeable-Phenotype (%): 6%
  Population Mitochondria Different-Phenotype (%): 93%
  Population Mitotic Cells (%): 34%
  Population Normal (%): 82%
  Population Pyknosed Nuclei (%): 62%
  Population Tubulin-Different-Phenotype (%): 83%
  Total Cell Count: 211
[2]
  Population Apoptotic (%): 86%
  Population Fragmented Nuclei (%): 6%
  Population Healthy Nuclei (%): 30%
  Population Hoechst High Intensity Objects (%): 5%
  Population Membrane Permeable-Phenotype (%): 0%
  Population Mitochondria Different-Phenotype (%): 87%
  Population Mitotic Cells (%): 13%
  Population Normal (%): 94%
  Population Tubulin-Different-Phenotype (%): 77%
  Total Cell Count: 138
[3]
  Population Apoptotic (%): 34%
  Population Fragmented Nuclei (%): 31%
  Population Healthy Nuclei (%): 2%
  Population Hoechst High Intensity Objects (%): 21%
  Population Membrane Permeable-Phenotype (%): 14%
  Population Mitochondria Different-Phenotype (%): 28%
  Population Mitotic Cells (%): 65%
  Population Normal (%): 78%
  Population Pyknosed Nuclei (%): 65%
  Population Tubulin-Different-Phenotype (%): 100%
  Total Cell Count: 398
[4]
  Population Apoptotic (%): 82%
  Population Fragmented Nuclei (%): 9%
  Population Healthy Nuclei (%): 6%
  Population Hoechst High Intensity Objects (%): 14%
  Population Membrane Permeable-Phenotype (%): 0%
  Population Mitochondria Different-Phenotype (%): 54%
  Population Mitotic Cells (%): 17%
  Population Normal (%): 85%
  Population Pyknosed Nuclei (%): 84%
  Population Tubulin-Different-Phenotype (%): 90%
  Total Cell Count: 192
[5]
  Population Apoptotic (%): 62%
  Population Fragmented Nuclei (%): 20%
  Population Healthy Nuclei (%): 18%
  Population Hoechst High Intensity Objects (%): 19%
  Population Membrane Permeable-Phenotype (%): 3%
  Population Mitochondria Different-Phenotype (%): 90%
  Population Mitotic Cells (%): 37%
  Population Normal (%): 80%
  Population Pyknosed Nuclei (%): 61%
  Population Tubulin-Different-Phenotype (%): 87%
  Total Cell Count: 217
[6]
  Population Apoptotic (%): 88%
  Population Fragmented Nuclei (%): 6%
  Population Healthy Nuclei (%): 41%
  Population Hoechst High Intensity Objects (%): 7%
  Population Membrane Permeable-Phenotype (%): 0%
  Population Mitochondria Different-Phenotype (%): 98%
  Population Mitotic Cells (%): 11%
  Population Normal (%): 92%
  Population Pyknosed Nuclei (%): 51%
  Population Tubulin-Different-Phenotype (%): 85%
  Total Cell Count: 147
[7]
  Population Apoptotic (%): 52%
  Population Fragmented Nuclei (%): 36%
  Population Healthy Nuclei (%): 0%
  Population Hoechst High Intensity Objects (%): 21%
  Population Membrane Permeable-Phenotype (%): 0%
  Population Mitochondria Different-Phenotype (%): 100%
  Population Mitotic Cells (%): 47%
  Population Normal (%): 78%
  Population Pyknosed Nuclei (%): 62%
  Total Cell Count: 389
[8]
  Population Apoptotic (%): 86%
  Population Fragmented Nuclei (%): 12%
  Population Healthy Nuclei (%): 14%
  Population Hoechst High Intensity Objects (%): 13%
  Population Membrane Permeable-Phenotype (%): 16%
  Population Mitochondria Different-Phenotype (%): 72%
  Population Mitotic Cells (%): 13%
  Population Normal (%): 86%
  Population Pyknosed Nuclei (%): 72%
  Population Tubulin-Different-Phenotype (%): 100%
  Total Cell Count: 195
[9]
  Population Apoptotic (%): 69%
  Population Fragmented Nuclei (%): 24%
  Population Healthy Nuclei (%): 1%
  Population Hoechst High Intensity Objects (%): 22%
  Population Membrane Permeable-Phenotype (%): 0%
  Population Mitochondria Different-Phenotype (%): 0%
  Population Mitotic Cells (%): 30%
  Population Normal (%): 77%
  Population Pyknosed Nuclei (%): 73%
  Population Tubulin-Different-Phenotype (%): 66%
  Total Cell Count: 209
[10]
  Population Apoptotic (%): 92%
  Population Fragmented Nuclei (%): 7%
  Population Healthy Nuclei (%): 57%
  Population Hoechst High Intensity Objects (%): 8%
  Population Membrane Permeable-Phenotype (%): 4%
  Population Mitochondria Different-Phenotype (%): 91%
  Population Mitotic Cells (%): 8%
  Population Normal (%): 91%
  Population Pyknosed Nuclei (%): 34%
  Population Tubulin-Different-Phenotype (%): 89%
  Total Cell Count: 157
[11]
  Population Apoptotic (%): 65%
  Population Fragmented Nuclei (%): 45%
  Population Healthy Nuclei (%): 1%
  Population Hoechst High Intensity Objects (%): 22%
  Population Membrane Permeable-Phenotype (%): 0%
  Population Mitochondria Different-Phenotype (%): 100%
  Population Mitotic Cells (%): 34%
  Population Normal (%): 77%
  Population Pyknosed Nuclei (%): 53%
  Total Cell Count: 379
[12]
  Population Apoptotic (%): 95%
  Population Fragmented Nuclei (%): 12%
  Population Healthy Nuclei (%): 27%
  Population Hoechst High Intensity Objects (%): 14%
  Population Membrane Permeable-Phenotype (%): 9%
  Population Mitochondria Different-Phenotype (%): 95%
  Population Mitotic Cells (%): 4%
  Population Normal (%): 85%
  Population Pyknosed Nuclei (%): 59%
  Population Tubulin-Different-Phenotype (%): 100%
  Total Cell Count: 175
